Our source for the MIC values is ChEMBL document CHEMBL1933006, “Mechanistic analysis of muraymycin analogues: a guide to the design of MraY inhibitors” (J Med Chem, 2011).

Values after ≈ are worked out from the molar mass of the structure shown. Some results are limits rather than exact numbers.

Format in all cases: functional
Assay [1] relates to Enterococcus faecium. Nature of the assay: Antibacterial activity against vancomycin-resistant Enterococcus faecium SR7917 after 20 hrs by broth microdilution method. The conditions noted are these: SR7917, 20 h. In a few lines: (§1)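 NCCLS broth microdilution in cation-adjusted Mueller–Hinton broth. Serial 2-fold compound dilutions were inoculated with 5 × 10⁴ CFU per 0.1 mL and incubated at 35 °C for 20 h before scoring the MIC.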

For assay [2], the system named is Enterococcus faecium. In words: Antibacterial activity against Enterococcus faecium ATCC 19434 after 20 hrs by broth microdilution method. The following applies: ATCC 19434, 20 h. In a few lines: as §1
Assay [3] deals with Staphylococcus aureus. Nature of the assay: Antibacterial activity against methicillin-sensitive […] Staphylococcus aureus ATCC 29213 after 20 hrs by broth microdilution method. The following applies: ATCC 29213, 20 h. In a few lines:
as §1

The test system of assay [4] is Enterococcus faecalis. In words: Antibacterial activity against vancomycin-resistant Enterococcus faecalis SR7914 after 20 hrs by broth microdilution method. The conditions noted are these: SR7914, 20 h. In a few lines: as §1
On the technique in general: In broth dilution the organism is exposed to a series of concentrations in liquid medium.

The test system of assay [5] is Enterococcus faecalis. In words: Antibacterial activity against Enterococcus faecalis ATCC 29212 after 20 hrs by broth microdilution method. The conditions noted are these: ATCC 29212, 20 h. The gist of the method: as §1
The subject of assay [6] is Staphylococcus aureus. Nature of the assay: Antibacterial activity against methicillin-resistant Staphylococcus aureus isolate SR3637 after 20 hrs by broth microdilution method. The conditions noted are these: isolate SR3637, 20 h. The gist of the method:
as §1

Broadly, the MIC is the least concentration at which growth counts as inhibited. The low end stands for inhibition by little substance, the high end for a need for much substance.

Consider `CCCCOc1ccc(-c2ccc(CC[C@@H](NC(=O)[C@@H](NC(=O)N[C@H](C(=O)O)C(C)C)[C@@H]3CCNC(=N)N3)C(=O)NCCCN[C@H](C(=O)O)[C@H](O[C@@H]3O[C@H](CN)[C@@H](O)[C@H]3O)[C@H]3O[C@@H](n4ccc(=O)[nH]c4=O)[C@H](O)[C@@H]3O)cc2)cc1`, for which the MIC was determined as 8 µg/mL (≈ 7.19 µM) in assay [1]; 4 µg/mL (≈ 3.6 µM) in assay [2]; 64 µg/mL (≈ 57.5 µM) in assay [3]; 64 µg/mL (≈ 57.5 µM) in assay [4]; 32 µg/mL (≈ 28.8 µM) in assay [5]; 64 µg/mL (≈ 57.5 µM) in assay [6].
For the molecule `CCCCCCCCCCCCCCC[C@@H](NC(=O)[C@H](CCCNC(=N)N)NC(=O)N[C@H](C(=O)O)C(C)C)C(=O)NCCCN[C@H](C(=O)O)[C@H](O[C@@H]1O[C@H](CN)[C@@H](O)[C@H]1O)[C@H]1O[C@@H](n2ccc(=O)[nH]c2=O)[C@H](O)[C@@H]1O`, the MIC stood at 2 µg/mL (≈ 1.87 µM) in assay [1]; 4 µg/mL (≈ 3.73 µM) in assay [3]; 4 µg/mL (≈ 3.73 µM) in assay [4]; 4 µg/mL (≈ 3.73 µM) in assay [5]; 4 µg/mL (≈ 3.73 µM) in assay [6].
Consider `CCCCCCCCCCCCCCC[C@H](NC(=O)[C@H](CCCNC(=N)N)NC(=O)N[C@H](C(=O)O)C(C)C)C(=O)NCCCN[C@H](C(=O)O)[C@H](O[C@@H]1O[C@H](CN)[C@@H](O)[C@H]1O)[C@H]1O[C@@H](n2ccc(=O)[nH]c2=O)[C@H](O)[C@@H]1O`, for which the MIC in assay [1] was determined as 1 µg/mL (≈ 0.933 µM); in assay [3], 2 µg/mL (≈ 1.87 µM); in assay [4], 2 µg/mL (≈ 1.87 µM); in assay [5] it was 2 µg/mL (≈ 1.87 µM); in assay [6], 2 µg/mL (≈ 1.87 µM).
Consider `CCCCCCCCCCCCCCC[C@H](NC(=O)[C@H](CCCN)NC(=O)N[C@H](C(=O)O)C(C)C)C(=O)NCCCN[C@H](C(=O)O)[C@H](O[C@@H]1O[C@H](CN)[C@@H](O)[C@H]1O)[C@H]1O[C@@H](n2ccc(=O)[nH]c2=O)[C@H](O)[C@@H]1O`, for which the MIC in assay [1] amounted to 4 µg/mL (≈ 3.88 µM); in assay [3] it was 4 µg/mL (≈ 3.88 µM); in assay [4], 8 µg/mL (≈ 7.77 µM); in assay [5], 8 µg/mL (≈ 7.77 µM); in assay [6] it was 2 µg/mL (≈ 1.94 µM).
Take `CCCCCCCCCCCCCCC[C@@H](NC(=O)[C@@H](N)[C@@H]1CCNC(=N)N1)C(=O)NCCCN[C@H](C(=O)O)[C@H](O[C@@H]1O[C@H](CN)[C@@H](O)[C@H]1O)[C@H]1O[C@@H](n2ccc(=O)[nH]c2=O)[C@H](O)[C@@H]1O`: the MIC in assay [1] is 8 µg/mL (≈ 8.63 µM); in assay [3] it was 8 µg/mL (≈ 8.63 µM); in assay [4], 8 µg/mL (≈ 8.63 µM); in assay [5] it was 4 µg/mL (≈ 4.31 µM); in assay [6], 8 µg/mL (≈ 8.63 µM).
Take `CC(C)[C@H](NC(=O)N[C@H](C(=O)N[C@H](CCCCCCCc1ccc(-c2ccccc2)cc1)C(=O)NCCCN[C@H](C(=O)O)[C@H](O[C@@H]1O[C@H](CN)[C@@H](O)[C@H]1O)[C@H]1O[C@@H](n2ccc(=O)[nH]c2=O)[C@H](O)[C@@H]1O)[C@@H]1CCNC(=N)N1)C(=O)O`: the MIC amounted to 4 µg/mL (≈ 3.6 µM) in assay [1]; 4 µg/mL (≈ 3.6 µM) in assay [2]; 8 µg/mL (≈ 7.21 µM) in assay [3]; 16 µg/mL (≈ 14.4 µM) in assay [4]; 8 µg/mL (≈ 7.21 µM) in assay [5]; 16 µg/mL (≈ 14.4 µM) in assay [6].
In the case of `CCCCCCCCCCCCCCC[C@H](NC(=O)[C@@H](N)[C@@H]1CCNC(=N)N1)C(=O)NCCCN[C@H](C(=O)O)[C@H](O[C@@H]1O[C@H](CN)[C@@H](O)[C@H]1O)[C@H]1O[C@@H](n2ccc(=O)[nH]c2=O)[C@H](O)[C@@H]1O`, the MIC in assay [1] amounted to 8 µg/mL (≈ 8.63 µM); in assay [3], 8 µg/mL (≈ 8.63 µM); in assay [4], 4 µg/mL (≈ 4.31 µM); in assay [5] it was 4 µg/mL (≈ 4.31 µM); in assay [6], 8 µg/mL (≈ 8.63 µM).
Regarding `CCCCCCCCCCCCCCC[C@H](NC(=O)[C@@H](N)CCCSC)C(=O)NCCCN[C@H](C(=O)O)[C@H](O[C@@H]1O[C@H](CN)[C@@H](O)[C@H]1O)[C@H]1O[C@@H](n2ccc(=O)[nH]c2=O)[C@H](O)[C@@H]1O`, the MIC in assay [1] stood at 8 µg/mL (≈ 8.71 µM); in assay [3], 8 µg/mL (≈ 8.71 µM); in assay [4], 4 µg/mL (≈ 4.36 µM); in assay [5] it was 4 µg/mL (≈ 4.36 µM); in assay [6], 8 µg/mL (≈ 8.71 µM).
As for `CCCCCCCCCCCCCCC[C@@H](NC(=O)[C@@H](NC(=O)N[C@H](C(=O)O)C(C)C)[C@H]1CCNC(=N)N1)C(=O)NCCCN[C@H](C(=O)O)[C@H](O[C@@H]1O[C@H](CN)[C@@H](O)[C@H]1O)[C@H]1O[C@@H](n2ccc(=O)[nH]c2=O)[C@H](O)[C@@H]1O`, the MIC in assay [1] is 4 µg/mL (≈ 3.74 µM); in assay [3], 4 µg/mL (≈ 3.74 µM); in assay [4] it was 4 µg/mL (≈ 3.74 µM); in assay [5], 2 µg/mL (≈ 1.87 µM); in assay [6] it was 2 µg/mL (≈ 1.87 µM).
Turning to `CCCCCCCCCCCCCCC[C@@H](NC(=O)[C@@H](NC(=O)OCc1ccccc1)[C@@H]1CCNC(=N)N1)C(=O)NCCCN[C@H](C(=O)O)[C@H](O[C@@H]1O[C@H](CN)[C@@H](O)[C@H]1O)[C@H]1O[C@@H](n2ccc(=O)[nH]c2=O)[C@H](O)[C@@H]1O`, the MIC in assay [1] worked out at 4 µg/mL (≈ 3.77 µM); in assay [3], 8 µg/mL (≈ 7.54 µM); in assay [4], 4 µg/mL (≈ 3.77 µM); in assay [5] it was 4 µg/mL (≈ 3.77 µM); in assay [6], 8 µg/mL (≈ 7.54 µM).
With `CCCCCCOc1ccc(-c2ccc([C@@H](NC(=O)[C@@H](NC(=O)N[C@H](C(=O)O)C(C)C)[C@@H]3CCNC(=N)N3)C(=O)NCCCN[C@H](C(=O)O)[C@H](O[C@@H]3O[C@H](CN)[C@@H](O)[C@H]3O)[C@H]3O[C@@H](n4ccc(=O)[nH]c4=O)[C@H](O)[C@@H]3O)cc2)cc1`, the MIC in assay [1] amounted to 8 µg/mL (≈ 7.19 µM); in assay [2], 4 µg/mL (≈ 3.6 µM); in assay [3], 16 µg/mL (≈ 14.4 µM); in assay [4], 16 µg/mL (≈ 14.4 µM); in assay [5] it was 16 µg/mL (≈ 14.4 µM); in assay [6], 16 µg/mL (≈ 14.4 µM).
Consider `CCCCCCCCCCCCCCC[C@@H](NC(=O)[C@H](CCCN)NC(=O)N[C@H](C(=O)O)C(C)C)C(=O)NCCCN[C@H](C(=O)O)[C@H](O[C@@H]1O[C@H](CN)[C@@H](O)[C@H]1O)[C@H]1O[C@@H](n2ccc(=O)[nH]c2=O)[C@H](O)[C@@H]1O`, for which the MIC stood at 8 µg/mL (≈ 7.77 µM) in assay [1]; 4 µg/mL (≈ 3.88 µM) in assay [3]; 8 µg/mL (≈ 7.77 µM) in assay [4]; 8 µg/mL (≈ 7.77 µM) in assay [5]; 8 µg/mL (≈ 7.77 µM) in assay [6].
For `CCCCCCCCCCCCCCC[C@H](NC(=O)[C@@H](N)CCCNC(=N)N)C(=O)NCCCN[C@H](C(=O)O)[C@H](O[C@@H]1O[C@H](CN)[C@@H](O)[C@H]1O)[C@H]1O[C@@H](n2ccc(=O)[nH]c2=O)[C@H](O)[C@@H]1O`, the MIC in assay [1], in assay [3], in assay [4], in assay [5] and in assay [6] was 4 µg/mL (≈ 4.31 µM) throughout.
With `CCCCCCCCCCCCCCC[C@H](NC(=O)[C@@H](NC(=O)OCc1ccccc1)[C@@H]1CCNC(=N)N1)C(=O)NCCCN[C@H](C(=O)O)[C@H](O[C@@H]1O[C@H](CN)[C@@H](O)[C@H]1O)[C@H]1O[C@@H](n2ccc(=O)[nH]c2=O)[C@H](O)[C@@H]1O`, the MIC in assay [1] worked out at 8 µg/mL (≈ 7.54 µM); in assay [3] it was 8 µg/mL (≈ 7.54 µM); in assay [4], 4 µg/mL (≈ 3.77 µM); in assay [5], 4 µg/mL (≈ 3.77 µM); in assay [6] it was 8 µg/mL (≈ 7.54 µM).
As to `CCCCCCCCCCCCCCC[C@H](NC(=O)[C@@H](N)CCCN)C(=O)NCCCN[C@H](C(=O)O)[C@H](O[C@@H]1O[C@H](CN)[C@@H](O)[C@H]1O)[C@H]1O[C@@H](n2ccc(=O)[nH]c2=O)[C@H](O)[C@@H]1O`, the MIC in assay [1] is 8 µg/mL (≈ 9.02 µM); in assay [3], 4 µg/mL (≈ 4.51 µM); in assay [4], 4 µg/mL (≈ 4.51 µM); in assay [5], 4 µg/mL (≈ 4.51 µM); in assay [6], 4 µg/mL (≈ 4.51 µM).
Consider `CCCCCCCCCCCCCCC[C@H](NC(=O)[C@@H](NC(=O)N[C@H](C(=O)O)C(C)C)[C@H]1CCNC(=N)N1)C(=O)NCCCN[C@H](C(=O)O)[C@H](O[C@@H]1O[C@H](CN)[C@@H](O)[C@H]1O)[C@H]1O[C@@H](n2ccc(=O)[nH]c2=O)[C@H](O)[C@@H]1O`, for which the MIC in assay [1] is 2 µg/mL (≈ 1.87 µM); in assay [3] it was 2 µg/mL (≈ 1.87 µM); in assay [4] it was 4 µg/mL (≈ 3.74 µM); in assay [5], 2 µg/mL (≈ 1.87 µM); in assay [6], 2 µg/mL (≈ 1.87 µM).
Consider `CN[C@H](CC(C)C)C(=O)N[C@H]1C(=O)N[C@@H](CC(N)=O)C(=O)N[C@H]2C(=O)N[C@H]3C(=O)N[C@H](C(=O)N[C@H](C(=O)O)c4cc(O)cc(O)c4-c4cc3ccc4O)[C@H](O)c3ccc(c(Cl)c3)Oc3cc2cc(c3O[C@@H]2O[C@H](CO)[C@@H](O)[C@H](O)[C@H]2O[C@H]2C[C@](C)(N)[C@H](O)[C@H](C)O2)Oc2ccc(cc2Cl)[C@H]1O` [VANCOMYCIN], for which the values for the MIC in assay [1], in assay [4] and in assay [5] were > 64 µg/mL, > 64 µg/mL and 1 µg/mL (≈ 0.69 µM), respectively.
